Test results as given in paper PMC8056739 (British Journal of Clinical Pharmacology, 2020).
Values joined by “and” are separate entries in the source; they are usually repeats but may differ in a detail not shown here. Equal entries are not always repeated.

Columns and labels:
[1] = Population PK model of peficitinib in RA patients; assay type: in vivo, human
Outline: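 RA patients' plasma levels measured by validated LC–MS/MS (LLOQ 0.25 ng/mL) from trough and post-dose samples. BLQ values, samples >48 h after dosing (or <19 h in RAJ1), and outliers (>mean+3×SD of log trough per arm) were excluded. NONMEM, FOCE with interaction, healthy-volunteer model as prior (NWPRI penalty). 2-compartment model, exponential IIV, proportional residual. Stepwise covariate selection, power function centred on mean. 1000 bootstrap runs.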

[2] = Prior population PK model of peficitinib in healthy volunteers; assay type: in vivo; details: human, plasma, oral, 150 mg
Outline: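 Healthy-volunteer plasma levels from five clinical pharmacology studies, excluding renal/hepatic-impairment subjects. Validated LC–MS/MS (LLOQ 0.25 ng/mL), BLQ values unused. NONMEM, FOCE with interaction. 2-compartment model, five absorption schemes compared, exponential IIV, proportional residual. Covariates tested on CL: age, weight, MDRD eGFR, liver enzymes, bilirubin. Selection stepwise (forward .01, backward .001). Assessed by goodness-of-fit plots and visual predictive check.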

[3] = cited from earlier work
[4] = RA patient model, 1000 bootstrap runs
[5] = RA patient model, √(exp(ω^2)-1) × 100

NC(=O)c1cnc2[nH]ccc2c1N[C@@H]1[C@@H]2CC3C[C@H]1C[C@@](O)(C3)C2 [peficitinib]
ALAG, absorption lag time (estimate) ([1]; RA patient model): 0.132 h | D, duration of zero-order absorption (estimate) ([1]; RA patient model): 1.37 h | Ka, first-order absorption rate constant (estimate) ([1]; RA patient model): 5.83 L/h | Vc, apparent distribution volume of the central compartment (estimate) ([1]; RA patient model): 280 L | Vp, apparent distribution volume of the peripheral compartment (estimate) ([1]; RA patient model): 122 L | CL, apparent total systemic clearance (estimate) ([1]; RA patient model, population estimate, oral): 91.7 L/h | ALAG, bootstrap median [1, 4]: 0.132 h | D, bootstrap median [1, 4]: 1.36 h | Ka, bootstrap median [1, 4]: 5.82 L/h | Q, bootstrap median [1, 4]: 10.2 L/h | Vc, bootstrap median [1, 4]: 279 L | Vp, bootstrap median [1, 4]: 122 L | Covariate eGFR on CL (exponent of power function, estimate) ([1]; RA patient model, eGFR centred at 91.5 mL/min/1.73m^2): 0.213 | Covariate LYM (lymphocyte count) on CL (exponent of power function, estimate) ([1]; RA patient model, lymphocyte count centred at 1550 10^6/L): −0.104 | Interindividual variability of CL [1, 5]: 25.7% | Interindividual variability of Vc [1, 5]: 39.2% | clearance ([1]; human, plasma, oral): 1530 mL/min | Model predicted mean change in CL from population mean CL ([1]; patients with observed maximum eGFR of 188 mL/min/1.73m^2): 16.7% | Model predicted mean change in CL from population mean CL ([1]; patients with observed maximum lymphocyte count of 4600 10^6/L): −10.7% | Model predicted mean change in CL from population mean CL ([1]; patients with observed minimum eGFR of 36.4 mL/min/1.73m^2): −17.8% | Model predicted mean change in CL from population mean CL ([1]; patients with observed minimum lymphocyte count of 500 10^6/L): 12.3% | clearance [2]: 1390 mL/min | Exposure in healthy Japanese compared with Caucasian [3]: greater | Mean exposure in subjects with moderate hepatic impairment [3]: increases | Mean AUCinf ([3]; healthy subjects, single dose 450 mg): 4660 ng·h/mL | Tolerability ([3]; healthy subjects, single dose up to 450 mg): tolerability was shown | Dose proportionality of exposure ([3]; healthy volunteers, single doses 3–300 mg): dose‐proportional exposure | Increase of AUCinf by food intake ([3]; healthy volunteers): 27% and 36% and 27–36% | Mean terminal half-life (t1/2) ([3]; healthy volunteers): 2.8 to 12.9 h | Time to maximum observed concentration (Tmax) ([3]; healthy volunteers): 1.0 to 1.8 h | Urinary excretion of peficitinib, share of the oral dose ([3]; healthy volunteers): 9–15% | Exposure in subjects with versus without renal impairment ([3]; single, oral 150 mg dose): comparable
